# According to ChEMBL document CHEMBL1126868, “Inhibitors of blood platelet cAMP phosphodiesterase. 4. Structural variation of the side-chain terminus of water-soluble 1,3-dihydro-2H-imidazo[4,5-b]quinolin-2-one derivatives” (J Med Chem, 1993):
# pIC50: −log10 of the molar value.
# Columns and labels:
# Homo sapiens [1] = species: Homo sapiens; assay: Inhibition of human platelet aggregation induced by ADP after 3 min incubation with platelet rich plasma; type: functional; settings: 0.05 h
# Method in brief: (§1)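 Human platelet-rich plasma was preincubated with drug for 3 min (standard) or 15 min, then aggregation was induced with 5.86 μM ADP. Aggregation at a range of drug concentrations was compared with vehicle-treated controls, and IC50 was taken from dose-response curves. Values are single, duplicate or triplicate (with SD) determinations.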
# [2] = Aqueous solubility; type: physicochemical; settings: read-out: S
# Method in brief: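 A 10-mg sample was placed in 0.5 mL water and diluted stepwise up to 10 mL, or until it dissolved. Solubility is reported in mg/mL.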
# Phosphodiesterase 3 = Phosphodiesterase 3 (Homo sapiens, UniProt Q14432+Q13370); assay: Inhibition of human platelet aggregation cAMP PDE in vitro; type: functional
# Method in brief: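 Human platelet cAMP PDE assay run as in an earlier protocol, except that the [3H]adenosine product was resolved on DEAE Sephadex. Values are means of duplicate (deviation under 50% of mean) or triplicate determinations.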
# [3] = half-life (t1/2 min); type: ADME
# Method in brief: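 Same monkey liver S-9 incubation (37 °C, final drug 1 or 10 μg/mL, triplicate). Aliquots taken at 0, 15, 30, 60, 90 and 120 min, quenched with MeOH and analysed for parent by fluorescence HPLC peak height. Half-life = ln 2 divided by the slope of a least-squares linear regression of peak height against time.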
# [4] = % metabolized in monkey S-9 after 2 hours (10 ug/ml); type: ADME; settings: simiiformes, monkey S-9 fraction; read-out: Activity
# Method in brief: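 Monkey liver homogenised at 0 °C in 3 volumes isotonic KCl (0.05 M phosphate, pH 7.4), spun 9000g 30 min to give S-9. Triplicate incubations at 37 °C for 2 h with cofactor mix (glucose-6-phosphate, NADP, nicotinamide, MgCl2), final drug 1 or 10 μg/mL. Parent measured by fluorescence HPLC after MeOH protein precipitation; % metabolized = 100% minus % remaining at 2 h versus t=0.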
# Homo sapiens [5] = species: Homo sapiens; assay: Inhibition of human platelet aggregation induced by ADP after 15 min incubation with platelet rich plasma; type: functional; settings: 0.25 h; method in brief: as §1
SMILES,pIC50 (Homo sapiens [1]),solubility [2],IC50 (Phosphodiesterase 3),half-life [3],"metabolised at 2 h, 10 ug/ml [4]",pIC50 (Homo sapiens [5])
Cl.O=C(NCCCOc1ccc2[nH]c3nc(O)nc-3cc2c1)N1CCN(Cc2ccsc2)CC1,6.55,3 mg/mL,,,,
CCOC(=O)N1CCC(S(=O)(=O)CCCOc2ccc3[nH]c4nc(O)nc-4cc3c2)CC1,6.19,< 1 mg/mL,,,,
CCOC(=O)N1CCC(S(=O)(=O)CCCCOc2ccc3[nH]c4nc(O)nc-4cc3c2)CC1,6.39,< 1 mg/mL,,,,
Cl.O=C(NCCCOc1ccc2[nH]c3nc(O)nc-3cc2c1)N1CCN(Cc2ccc(F)cc2)CC1,6.46,> 20 mg/mL,0.00278 µM,1.08 h,70%,7.30
CC(C)CN1CCN(C(=O)NCCCOc2ccc3[nH]c4nc(O)nc-4cc3c2)CC1.Cl,6.74,> 20 mg/mL,,,,
Cl.O=S(=O)(CCCOc1ccc2[nH]c3nc(O)nc-3cc2c1)N1CCN(CCC2CCCCC2)CC1,5.69,< 5 mg/mL,,,,
Cl.O=S(=O)(CCCOc1ccc2[nH]c3nc(O)nc-3cc2c1)N1CCN(CCc2ccccc2)CC1,5.98,< 10 mg/mL,,,,
Cl.O=S(=O)(CCCCOc1ccc2[nH]c3nc(O)nc-3cc2c1)C1CCNCC1,4.83,> 10 mg/mL,,,,
CCCC(CCC)CN1CCC(S(=O)(=O)CCCOc2ccc3[nH]c4nc(O)nc-4cc3c2)CC1.Cl,6.64,1 mg/mL,,,,
Cl.O=S(=O)(CCCOc1ccc2[nH]c3nc(O)nc-3cc2c1)C1CCN(CCc2ccccc2)CC1,6.89,< 5 mg/mL,,,,
Cl.O=S(=O)(CCCOc1ccc2[nH]c3nc(O)nc-3cc2c1)N1CCN(Cc2cccc(C(F)(F)F)c2)CC1,6.49,2 mg/mL,,,,
Cl.O=C(NCCCOc1ccc2[nH]c3nc(O)nc-3cc2c1)N1CCN(CCc2ccccc2)CC1,6.52,0.25 mg/mL,,,,
Cl.O=C(NCCCOc1ccc2[nH]c3nc(O)nc-3cc2c1)N1CCN(c2ccccn2)CC1,6.16,0.5 mg/mL,,,,
Cl.O=S(=O)(CCCOc1ccc2[nH]c3nc(O)nc-3cc2c1)C1CCNCC1,< 4.18,> 10 mg/mL,,,,
CCCC(CCC)CN1CCN(C(=O)NCCCOc2ccc3[nH]c4nc(O)nc-4cc3c2)CC1.Cl,6.89,0.5 mg/mL,,,,
Cl.O=C(NCCCOc1ccc2[nH]c3nc(O)nc-3cc2c1)N1CCNCC1,5.09,> 20 mg/mL,,,,
Cl.Cl.O=C(NCCCOc1ccc2[nH]c3nc(O)nc-3cc2c1)N1CCN(Cc2ccc(Cl)cc2)CC1,6.54,0.2 mg/mL,,,,

SMILES,pIC50 (Homo sapiens [1]),solubility [2],IC50 (Phosphodiesterase 3),half-life [3],"metabolised at 2 h, 10 ug/ml [4]",pIC50 (Homo sapiens [5])
Cl.O=C(NCCCOc1ccc2[nH]c3nc(O)nc-3cc2c1)N1CCN(CC2CCCCO2)CC1 (stereo not given),6.80,> 20 mg/mL,,,,
Cl.Oc1nc2cc3cc(OCCCCc4nnnn4C4CCNCC4)ccc3[nH]c-2n1,5.27,5 mg/mL,,,,
CCOC(=O)N1CCC(n2nnnc2CCCCOc2ccc3[nH]c4nc(O)nc-4cc3c2)CC1,7.00,< 1 mg/mL,,,,
Cl.O=S(=O)(CCCOc1ccc2[nH]c3nc(O)nc-3cc2c1)N1CCN(CC2CCCCC2)CC1,6.96,> 20 mg/mL,0.00256 µM,2.02 h,49.4%,7.22
Cl.O=S(=O)(CCCOc1ccc2[nH]c3nc(O)nc-3cc2c1)N1CCN(c2nc3ccccc3o2)CC1,5.62,> 20 mg/mL,,,,
CCC(CC)CN1CCN(S(=O)(=O)CCCOc2ccc3[nH]c4nc(O)nc-4cc3c2)CC1.Cl,6.80,> 10 mg/mL,0.00514 µM,2.87 h,38.8%,7.40
O=CN1CCN(S(=O)(=O)CCCOc2ccc3[nH]c4nc(O)nc-4cc3c2)CC1,4.88,< 1 mg/mL,,,,
Cl.O=S(=O)(CCCOc1ccc2[nH]c3nc(O)nc-3cc2c1)N1CCNCC1,4.81,> 20 mg/mL,,,,
Cl.Cl.O=S(=O)(CCCOc1ccc2[nH]c3nc(O)nc-3cc2c1)N1CCN(Cc2ccc(Cl)cc2)CC1,6.28,> 20 mg/mL,,,,
COc1ccc(CN2CCN(S(=O)(=O)CCCOc3ccc4[nH]c5nc(O)nc-5cc4c3)CC2)cc1.Cl,6.34,> 20 mg/mL,,,,
Cl.O=S(=O)(CCCOc1ccc2[nH]c3nc(O)nc-3cc2c1)N1CCN(c2nc3ccccc3s2)CC1,5.31,1 mg/mL,,,,
Cl.Oc1nc2cc3cc(OCCCc4nnnn4C4CCNCC4)ccc3[nH]c-2n1,4.94,> 20 mg/mL,,,,
Cl.O=C(NCCCOc1ccc2[nH]c3nc(O)nc-3cc2c1)N1CCN(c2ncccn2)CC1,6.49,0.1 mg/mL,,,,
Cl.O=C(NCCCOc1ccc2[nH]c3nc(O)nc-3cc2c1)N1CCN(Cc2cccs2)CC1,6.80,> 10 mg/mL,,,,
Cl.O=C(NCCCOc1ccc2[nH]c3nc(O)nc-3cc2c1)N1CCC(N2CCCCC2)CC1,5.01,> 20 mg/mL,,,,
CCOC(=O)N1CCC(n2nnnc2CCCOc2ccc3[nH]c4nc(O)nc-4cc3c2)CC1,6.38,< 1 mg/mL,,,,
Cl.O=C(NCCCOc1ccc2[nH]c3nc(O)nc-3cc2c1)N1CCN(Cc2ccccc2)CC1,6.51,> 20 mg/mL,0.00111 µM,2.17 h,46.8%,7.30

# The next compounds have a higher pIC50 (Homo sapiens [1]) than those just listed; values first:
pIC50 (Homo sapiens [1]),solubility [2],IC50 (Phosphodiesterase 3),half-life [3],"metabolised at 2 h, 10 ug/ml [4]",pIC50 (Homo sapiens [5]),SMILES
7.42,< 5 mg/mL,,,,,Cl.O=S(=O)(CCCOc1ccc2[nH]c3nc(O)nc-3cc2c1)C1CCN(Cc2cccc(C(F)(F)F)c2)CC1
7.47,> 10 mg/mL,,,,,Cl.O=S(=O)(CCCOc1ccc2[nH]c3nc(O)nc-3cc2c1)C1CCN(CC2CCCCO2)CC1 (stereo not given)
7.08,< 5 mg/mL,,,,,Cl.Oc1nc2cc3cc(OCCCc4nnnn4C4CCN(CCc5ccccc5)CC4)ccc3[nH]c-2n1
7.38,5 mg/mL,,,,,Cl.O=S(=O)(CCCCOc1ccc2[nH]c3nc(O)nc-3cc2c1)C1CCN(Cc2ccccc2)CC1
7.38,> 20 mg/mL,0.00125 µM,2.68 h,37.3%,8.15,CCC(CC)CN1CCN(C(=O)NCCCOc2ccc3[nH]c4nc(O)nc-4cc3c2)CC1.Cl
7.70,> 5 mg/mL,,,,,Cl.Oc1nc2cc3cc(OCCCCc4nnnn4C4CCN(CC5CCCCC5)CC4)ccc3[nH]c-2n1
7.09,2 mg/mL,,,,,CCCC(CCC)CN1CCC(n2nnnc2CCCOc2ccc3[nH]c4nc(O)nc-4cc3c2)CC1.Cl
7.32,< 5 mg/mL,,,,,Cl.O=S(=O)(CCCOc1ccc2[nH]c3nc(O)nc-3cc2c1)C1CCN(CCC2CCCCC2)CC1
7.52,> 10 mg/mL,0.00113 µM,7.55 h,15.2%,8.08,Cl.O=S(=O)(CCCOc1ccc2[nH]c3nc(O)nc-3cc2c1)C1CCN(CC2CCCCC2)CC1
7.29,> 5 mg/mL,,,,,Cl.Oc1nc2cc3cc(OCCCCc4nnnn4C4CCN(Cc5ccc(F)cc5)CC4)ccc3[nH]c-2n1
7.68,5 mg/mL,,,,,CCC(CC)CN1CCC(S(=O)(=O)CCCCOc2ccc3[nH]c4nc(O)nc-4cc3c2)CC1.Cl
7.57,> 10 mg/mL,,,,,CC(C)CN1CCC(S(=O)(=O)CCCOc2ccc3[nH]c4nc(O)nc-4cc3c2)CC1.Cl
8.05,> 10 mg/mL,,,,,CC(C)CN1CCC(n2nnnc2CCCCOc2ccc3[nH]c4nc(O)nc-4cc3c2)CC1.Cl
7.51,> 5 mg/mL,,,,,Cl.Oc1nc2cc3cc(OCCCCc4nnnn4C4CCN(Cc5ccccc5)CC4)ccc3[nH]c-2n1
7.15,> 10 mg/mL,,,,,Cl.Oc1nc2cc3cc(OCCCc4nnnn4C4CCN(CC5CCCCO5)CC4)ccc3[nH]c-2n1 (stereo not given)
7.77,1 mg/mL,,,,,Cl.Oc1nc2cc3cc(OCCCc4nnnn4C4CCN(CC5CCCCCC5)CC4)ccc3[nH]c-2n1
7.52,2 mg/mL,,,,,Cl.O=S(=O)(CCCCOc1ccc2[nH]c3nc(O)nc-3cc2c1)C1CCN(CC2CCCCC2)CC1
7.27,2 mg/mL,,,,,Cl.O=C(NCCCOc1ccc2[nH]c3nc(O)nc-3cc2c1)N1CCN(CC2CCCCCC2)CC1
7.14,0.5 mg/mL,,,,,Cl.O=C(NCCCOc1ccc2[nH]c3nc(O)nc-3cc2c1)N1CCN(CCC2CCCCC2)CC1
8.05,3 mg/mL,,,,,Cl.Oc1nc2cc3cc(OCCCc4nnnn4C4CCN(CC5CCCC5)CC4)ccc3[nH]c-2n1
8.03,> 10 mg/mL,,,,,CC(C)CN1CCC(n2nnnc2CCCOc2ccc3[nH]c4nc(O)nc-4cc3c2)CC1.Cl
7.92,> 5 mg/mL,,,,,CCC(CC)CN1CCC(n2nnnc2CCCCOc2ccc3[nH]c4nc(O)nc-4cc3c2)CC1.Cl
7.17,2 mg/mL,,,,,Cl.O=S(=O)(CCCCOc1ccc2[nH]c3nc(O)nc-3cc2c1)C1CCN(Cc2ccc(F)cc2)CC1
7.03,0.7 mg/mL,,,,,Cl.O=C(NCCCOc1ccc2[nH]c3nc(O)nc-3cc2c1)N1CCN(CC2CCCC2)CC1
